Data as given in ChEMBL document CHEMBL4814038, “Discovery of sertraline and its derivatives able to combat drug-resistant gastric cancer cell via inducing apoptosis” (Bioorg Med Chem Lett, 2021).
Active and inactive are the calls of the source. No cut-off for these calls is given here.

Experiments:
SGC-7901 [1] = experiment: Antiproliferative activity against cisplatin resistant human SGC-7901 cells assessed as sensitizing activity at 20 uM in presence of cisplatin; assay type: functional, cell-based
How it was run: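 Cisplatin-resistant SGC-7901/DDP cells treated with each compound at 20 μM in combination with DDP (15 μM). Sensitizing effect read as inhibition of proliferation.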

SGC-7901 [2] = experiment: Antiproliferative activity against cisplatin resistant human SGC-7901 cells assessed as sensitizing activity in presence of cisplatin; assay type: functional, cell-based
How it was run: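 Cisplatin-resistant SGC-7901/DDP cells co-treated with DDP (15 μM) and compound over 1.0, 2.0, 4.0, 8.0, 12, 16, 20, 24 μM. IC50 derived from inhibition of proliferation.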

[3] = Effect on PI3K/AKT/mTOR signaling pathway in human SGC-7901 cells assessed as change in total AKT expression at 3 to 6 uM by Western blotting analysis; assay type: cell-based; details: dose 3-6 µM
How it was run: (§1)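 SGC-7901/DDP cells given DDP (15 μM) alone or with compound at 8 and 16 μM (parent) or 3 and 6 μM (derivatives). PI3K, Akt, mTOR and their phosphorylated forms detected by Western blotting.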

SGC-7901 [4] = experiment: Induction of apoptosis in human SGC-7901 cells assessed as necrotic cells at 3 uM by FITC/PI staining based flow cytometry analysis (reference value: 0.068 %); assay type: functional
SGC-7901 [5] = experiment: Induction of apoptosis in human SGC-7901 cells assessed as viable cells at 3 uM by FITC/PI staining based flow cytometry analysis (reference value: 94.3 %); assay type: functional; details: read-out: Activity
[6] = Effect on PI3K/AKT/mTOR signaling pathway in human SGC-7901 cells assessed as reduction in phosphorylated PI3K expression at 3 to 6 uM by Western blotting analysis; assay type: cell-based; details: filed as modulator, dose 3-6 µM; how it was run: as §1
SGC-7901 [7] = experiment: Induction of cell cycle arrest in human SGC-7901 cells assessed as accumulation at G0/G1 phase at 3 to 6 uM by flow cytometry analysis; assay type: functional, cell-based; details: dose 3-6 µM
How it was run: (§2)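 SGC-7901/DDP cells exposed to DDP (15 μM) with compound at 8 and 16 μM (parent) or 3 and 6 μM (derivatives). Cell-cycle distribution measured by flow cytometry, with G0/G1 fraction scored.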

SGC-7901 [8] = experiment: Induction of apoptosis in human SGC-7901 cells assessed as early apoptotic cells at 3 uM by FITC/PI staining based flow cytometry analysis (reference value: 3.06 %); assay type: functional
[9] = Effect on PI3K/AKT/mTOR signaling pathway in human SGC-7901 cells assessed as reduction in phosphorylated AKT expression at 3 to 6 uM by Western blotting analysis; assay type: cell-based; details: filed as modulator, dose 3-6 µM; how it was run: as §1
SGC-7901 [10] = experiment: Induction of apoptosis in human SGC-7901 cells assessed as late apoptotic cells at 3 uM by FITC/PI staining based flow cytometry analysis (reference value: 2.56 %); assay type: functional
[11] = Effect on PI3K/AKT/mTOR signaling pathway in human SGC-7901 cells assessed as reduction in phosphorylated mTOR expression at 3 to 6 uM by Western blotting analysis; assay type: cell-based; details: filed as modulator, dose 3-6 µM; how it was run: as §1
SGC-7901 [12] = experiment: Induction of apoptosis in human SGC-7901 cells assessed as upregulation of cleaved caspase 3 expression level by Western blotting analysis; assay type: functional, cell-based; details: dose 3-6 µM
[13] = Effect on PI3K/AKT/mTOR signaling pathway in human SGC-7901 cells assessed as change in total mTOR expression at 3 to 6 uM by Western blotting analysis; assay type: cell-based; details: dose 3-6 µM; how it was run: as §1
[14] = Effect on PI3K/AKT/mTOR signaling pathway in human SGC-7901 cells assessed as change in total PI3K expression at 3 to 6 uM by Western blotting analysis; assay type: cell-based; details: dose 3-6 µM; how it was run: as §1
[15] = Effect on PI3K/AKT/mTOR signaling pathway in human SGC-7901 cells assessed as change in total AKT expression at 8 to 16 uM by Western blotting analysis; assay type: cell-based; details: dose 8-16 µM; how it was run: as §1
[16] = Effect on PI3K/AKT/mTOR signaling pathway in human SGC-7901 cells assessed as reduction in phosphorylated mTOR expression at 8 to 16 uM by Western blotting analysis; assay type: cell-based; details: filed as modulator, dose 8-16 µM; how it was run: as §1
SGC-7901 [17] = experiment: Induction of apoptosis in human SGC-7901 cells assessed as early apoptotic cells at 8 uM by FITC/PI staining based flow cytometry analysis (reference value: 3.06 %); assay type: functional
[18] = Effect on PI3K/AKT/mTOR signaling pathway in human SGC-7901 cells assessed as change in total PI3K expression at 8 to 16 uM by Western blotting analysis; assay type: cell-based; details: dose 8-16 µM; how it was run: as §1
SGC-7901 [19] = experiment: Induction of cell cycle arrest in human SGC-7901 cells assessed as accumulation at G0/G1 phase at 8 to 16 uM by flow cytometry analysis; assay type: functional, cell-based; details: dose 8-16 µM; how it was run: as §2
[20] = Effect on PI3K/AKT/mTOR signaling pathway in human SGC-7901 cells assessed as change in total mTOR expression at 8 to 16 uM by Western blotting analysis; assay type: cell-based; details: dose 8-16 µM; how it was run: as §1
SGC-7901 [21] = experiment: Induction of apoptosis in human SGC-7901 cells assessed as viable cells at 8 uM by FITC/PI staining based flow cytometry analysis (reference value: 94.3 %); assay type: functional; details: read-out: Activity
[22] = Effect on PI3K/AKT/mTOR signaling pathway in human SGC-7901 cells assessed as reduction in phosphorylated PI3K expression at 8 to 16 uM by Western blotting analysis; assay type: cell-based; details: filed as modulator, dose 8-16 µM; how it was run: as §1
[23] = Effect on PI3K/AKT/mTOR signaling pathway in human SGC-7901 cells assessed as reduction in phosphorylated AKT expression at 8 to 16 uM by Western blotting analysis; assay type: cell-based; details: filed as modulator, dose 8-16 µM; how it was run: as §1
SGC-7901 [24] = experiment: Induction of apoptosis in human SGC-7901 cells assessed as necrotic cells at 8 uM by FITC/PI staining based flow cytometry analysis (reference value: 0.068 %); assay type: functional
SGC-7901 [25] = experiment: Induction of apoptosis in human SGC-7901 cells assessed as late apoptotic cells at 8 uM by FITC/PI staining based flow cytometry analysis (reference value: 2.56 %); assay type: functional

## Clc1ccc([C@@H]2CC[C@@H](NCc3ccc4c(c3)OCO4)c3ccccc32)cc1Cl
SGC-7901 [1]
  Activity: inactive

## O=C(CCCCl)N[C@H]1CC[C@H](c2ccc(Cl)c(Cl)c2)c2ccccc21
SGC-7901 [1]
  Activity: inactive

## NCCN[C@@H]1CC[C@@H](c2ccc(Cl)c(Cl)c2)c2ccccc21 (relative stereo)
SGC-7901 [1]
  Activity: Active
SGC-7901 [2]
  IC50: 11 µM

## NCCCCCCN[C@@H]1CC[C@@H](c2ccc(Cl)c(Cl)c2)c2ccccc21 (relative stereo)
SGC-7901 [1]
  Activity: Active
SGC-7901 [2]
  IC50: 11.1 µM

## Clc1ccc([C@H]2CC[C@H](NCCN3CCNCC3)c3ccccc32)cc1Cl (relative stereo)
[3]
  Activity: inactive
SGC-7901 [1]
  Activity: Active
SGC-7901 [4]
  Activity: 20.3%
SGC-7901 [5]
  viability at 3 µM: 34.5%
SGC-7901 [2]
  IC50: 5.2 µM
[6]
  Activity: Active
SGC-7901 [7]
  Activity: Active
SGC-7901 [8]
  Activity: 4.06%
[9]
  Activity: Active
SGC-7901 [10]
  Activity: 41%
[11]
  Activity: Active
SGC-7901 [12]
  Activity: Dose-Dependent Effect
[13]
  Activity: inactive

## NCCCCN[C@@H]1CC[C@H](c2ccc(Cl)c(Cl)c2)c2ccccc21 (relative stereo)
SGC-7901 [1]
  Activity: Active
SGC-7901 [2]
  IC50: 6.3 µM

## NCCCCCCN[C@@H]1CC[C@H](c2ccc(Cl)c(Cl)c2)c2ccccc21 (relative stereo)
SGC-7901 [1]
  Activity: Active
SGC-7901 [2]
  IC50: 18.9 µM

## CC(C)(C)OC(=O)N1CCN(CCN[C@@H]2CC[C@@H](c3ccc(Cl)c(Cl)c3)c3ccccc32)CC1 (relative stereo)
SGC-7901 [2]
  IC50: 17.1 µM

## NCCN[C@@H]1CC[C@H](c2ccc(Cl)c(Cl)c2)c2ccccc21 (relative stereo)
SGC-7901 [1]
  Activity: Active
SGC-7901 [2]
  IC50: 10.7 µM

## NCCCCN[C@@H]1CC[C@@H](c2ccc(Cl)c(Cl)c2)c2ccccc21 (relative stereo)
SGC-7901 [1]
  Activity: Active
SGC-7901 [4]
  Activity: 14.1%
SGC-7901 [5]
  viability at 3 µM: 30.7%
SGC-7901 [2]
  IC50: 6.28 µM
[6]
  Activity: Active
SGC-7901 [7]
  Activity: Active
SGC-7901 [8]
  Activity: 2.67%
[9]
  Activity: Active
[14]
  Activity: inactive
SGC-7901 [10]
  Activity: 44.6%
[11]
  Activity: Active
SGC-7901 [12]
  Activity: Dose-Dependent Effect
[13]
  Activity: inactive

## CC(=O)N[C@H]1CC[C@H](c2ccc(Cl)c(Cl)c2)c2ccccc21 (relative stereo)
SGC-7901 [1]
  Activity: inactive

## CCCCN[C@@H]1CC[C@@H](c2ccc(Cl)c(Cl)c2)c2ccccc21 (relative stereo)
SGC-7901 [1]
  Activity: Active

## COc1ccc(CN[C@@H]2CC[C@@H](c3ccc(Cl)c(Cl)c3)c3ccccc32)cc1 (relative stereo)
SGC-7901 [1]
  Activity: Active

## COc1ccc(CN[C@@H]2CC[C@@H](c3ccc(Cl)c(Cl)c3)c3ccccc32)cc1OC (relative stereo)
SGC-7901 [1]
  Activity: inactive

## COc1cccc(CN[C@@H]2CC[C@@H](c3ccc(Cl)c(Cl)c3)c3ccccc32)c1 (relative stereo)
SGC-7901 [1]
  Activity: inactive

## Cc1ccc(CN[C@@H]2CC[C@@H](c3ccc(Cl)c(Cl)c3)c3ccccc32)cc1 (relative stereo)
SGC-7901 [1]
  Activity: inactive

## Clc1ccc(CN[C@@H]2CC[C@@H](c3ccc(Cl)c(Cl)c3)c3ccccc32)cc1Cl (relative stereo)
SGC-7901 [1]
  Activity: inactive

## Clc1ccc([C@@H]2CC[C@@H](NCc3cccc4ccccc34)c3ccccc32)cc1Cl (relative stereo)
SGC-7901 [1]
  Activity: inactive

## Clc1ccc([C@@H]2CC[C@@H](NCc3ccccc3)c3ccccc32)cc1Cl (relative stereo)
SGC-7901 [1]
  Activity: Active

## FC(F)(F)c1cccc(CN[C@@H]2CC[C@@H](c3ccc(Cl)c(Cl)c3)c3ccccc32)c1 (relative stereo)
SGC-7901 [1]
  Activity: inactive

## N[C@@H]1CC[C@H](c2ccc(Cl)c(Cl)c2)c2ccccc21 (relative stereo)
SGC-7901 [1]
  Activity: inactive

## N[C@H]1CC[C@H](c2ccc(Cl)c(Cl)c2)c2ccccc21 (relative stereo)
SGC-7901 [1]
  Activity: inactive

## CN[C@H]1CC[C@@H](c2ccc(Cl)c(Cl)c2)c2ccccc21 [SERTRALINE]
[15]
  Activity: inactive
[16]
  Activity: Active
SGC-7901 [2]
  IC50: 18.7 µM
SGC-7901 [17]
  Activity: 4.21%
[6]
  Activity: Active
[18]
  Activity: inactive
SGC-7901 [19]
  Activity: Active
[20]
  Activity: inactive
SGC-7901 [21]
  viability at 8 µM: 55.2%
[9]
  Activity: Active
[22]
  Activity: Active
[11]
  Activity: Active
[23]
  Activity: Active
SGC-7901 [24]
  Activity: 19.7%
SGC-7901 [12]
  Activity: Dose-Dependent Effect
SGC-7901 [25]
  Activity: 20.9%
